Reference: ChEMBL document CHEMBL4699510, “Discovery of a series of ester-substituted NLRP3 inflammasome inhibitors” (Bioorg Med Chem Lett, 2020)

Legend:
[1] = biological target: NACHT, LRR and PYD domains-containing protein 3 (Homo sapiens, UniProt Q96P20); assay: Inhibition of NLRP3 in human PBMC cells assessed as inhibition of LPS and ATP-induced IL-1beta production; assay type: cell-based
[2] = Inhibition of IL-6 production in human PBMC
[3] = Stability in mouse blood assessed as compound remaining measured after 1 hr; assay type: ADME, tissue-based; conditions: read-out: Stabilty
Method in brief: (§1)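 Compound incubated in whole blood (human or mouse) at 37° C for one hour; stability expressed as percentage of compound remaining.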

[4] = Effective permeability of compound by PAMPA; assay type: ADME; conditions: read-out: Peff
[5] = Inhibition of TNFalpha production in human PBMC
[6] = Stability in human blood assessed as compound remaining measured after 1 hr; assay type: ADME, tissue-based; conditions: read-out: Stabilty; method in brief: as §1

Chain of NACHT, LRR and PYD domains-containing protein 3 (Q96P20 whole entry, the tested form may be a part): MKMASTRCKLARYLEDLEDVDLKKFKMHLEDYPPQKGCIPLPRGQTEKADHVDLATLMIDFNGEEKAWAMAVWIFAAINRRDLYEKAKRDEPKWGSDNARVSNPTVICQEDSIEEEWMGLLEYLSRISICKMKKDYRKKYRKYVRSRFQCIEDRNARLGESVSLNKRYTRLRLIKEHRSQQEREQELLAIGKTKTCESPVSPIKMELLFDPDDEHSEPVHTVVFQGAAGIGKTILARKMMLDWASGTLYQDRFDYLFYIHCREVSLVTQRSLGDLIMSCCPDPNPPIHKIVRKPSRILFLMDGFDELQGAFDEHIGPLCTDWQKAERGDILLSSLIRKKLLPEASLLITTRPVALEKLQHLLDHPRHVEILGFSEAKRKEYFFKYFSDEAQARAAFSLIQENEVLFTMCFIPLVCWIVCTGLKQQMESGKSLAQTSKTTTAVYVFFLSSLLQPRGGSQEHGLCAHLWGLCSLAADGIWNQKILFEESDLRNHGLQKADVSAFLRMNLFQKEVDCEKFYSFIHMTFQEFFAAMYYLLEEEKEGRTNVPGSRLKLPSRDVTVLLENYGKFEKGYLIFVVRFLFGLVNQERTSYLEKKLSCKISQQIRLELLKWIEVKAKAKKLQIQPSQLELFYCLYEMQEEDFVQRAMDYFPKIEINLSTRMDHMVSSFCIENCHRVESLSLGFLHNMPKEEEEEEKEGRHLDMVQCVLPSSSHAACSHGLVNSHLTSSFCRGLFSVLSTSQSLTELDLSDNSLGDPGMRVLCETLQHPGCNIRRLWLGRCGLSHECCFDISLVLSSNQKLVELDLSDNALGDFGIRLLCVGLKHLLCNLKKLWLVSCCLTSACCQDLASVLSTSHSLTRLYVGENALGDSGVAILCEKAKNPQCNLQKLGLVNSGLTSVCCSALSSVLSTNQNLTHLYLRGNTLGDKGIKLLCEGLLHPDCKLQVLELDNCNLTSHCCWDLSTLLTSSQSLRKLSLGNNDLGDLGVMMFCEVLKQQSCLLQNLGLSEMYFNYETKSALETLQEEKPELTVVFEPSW

Row | IC50 [1] [µM] | Structure (SMILES) | other results
1 | > 20 | CCOC(=O)CNC(=O)NC12CC3CC(CC(C3)C1)C2 | –
2 | > 20 | O=C(CNS(=O)(=O)c1ccccc1)Nc1c2c(cc3c1CCC3)CCC2 | –
3 | > 20 | CCOC(=O)CNC(=O)Nc1c2c(cc3c1CCC3)CCCC2 | –
4 | > 20 | CC(C)(C)OC(=O)CNC(=O)Nc1c2c(cc3c1CCC3)CCC2 | –
5 | > 20 | CCOC(=O)CNC(=O)NC(c1ccccc1)c1ccccc1 | –
6 | > 20 | O=C(O)CNC(=O)Nc1c2c(cc3c1CCC3)CCC2 | –
7 | > 20 | CCOC(=O)CNC(=O)Nc1c(C)cccc1C | –
8 | – | CCOC(=O)[C@@H](Cc1ncccn1)NC(=O)Nc1c2c(cc3c1CCC3)CCC2 | IC50 [2]: 4.3 µM; remaining at 1 h [3]: 0%; Papp [4]: 8.2 ×10⁻⁶ cm/s; IC50 [5]: 2.7 µM; remaining at 1 h [6]: 92.4%
9 | > 20 | COC(=O)[C@@H](Cc1ccncc1)NC(=O)Nc1c2c(cc3c1CCC3)CCC2 | –
10 | > 20 | O=C(O)CC(=O)Nc1c2c(cc3c1CCC3)CCC2 | –
11 | > 20 | CC(C)(O)c1coc(S(=O)(=O)NC(=O)Nc2cccc3c2CCC3)c1 | –
12 | > 20 | COC(=O)CNC(=O)Nc1c(C(C)C)cccc1C(C)C | –
13 | > 20 | CCOC(=O)CNC(=O)Nc1c2c(c(Cl)c3c1CCC3)CCC2 | –
14 | > 20 | O=C(CS(=O)(=O)Nc1ccccc1)Nc1c2c(cc3c1CCC3)CCC2 | –
15 | > 20 | Cc1nc(CNC(=O)Nc2c3c(cc4c2CCC4)CCC3)no1 | –
16 | > 20 | COC(=O)C(CCc1ccccc1)NC(=O)Nc1c2c(cc3c1CCC3)CCC2 (stereo not drawn) | –
17 | > 20 | CNC(=O)CNC(=O)Nc1c2c(cc3c1CCC3)CCC2 | –
18 | – | CCOC(=O)[C@@H](Cc1cnccn1)NC(=O)Nc1c2c(cc3c1CCC3)CCC2 | remaining at 1 h [3]: 0%; Papp [4]: 13.9 ×10⁻⁶ cm/s; remaining at 1 h [6]: 79.2%
19 | > 20 | CCOC(=O)CNC(=O)Nc1c2c(nc3c1CCC3)CCC2 | –
20 | > 20 | CN(C)C(=O)CNC(=O)Nc1c2c(cc3c1CCC3)CCC2 | –
21 | > 20 | COC(=O)C(C)(C)NC(=O)Nc1c2c(cc3c1CCC3)CCC2 | –
22 | > 20 | Cc1nnc(CNC(=O)Nc2c3c(cc4c2CCC4)CCC3)o1 | –
23 | > 20 | COC(=O)CC(=O)Nc1c2c(cc3c1CCC3)CCC2 | –
24 | > 20 | CC(C)(O)c1coc(S(=O)(=O)NC(=O)Nc2ccccc2)c1 | –
25 | – | CC(C)(O)c1coc(S(=O)(=O)[N-]C(=O)Nc2c3c(cc4c2CCC4)CCC3)c1.[Na+] | IC50 [2]: > 40 µM; Papp [4]: < 0.0003 ×10⁻⁶ cm/s; IC50 [5]: > 40 µM
